Experimental data pooled from the literature.
Lines come from different studies, so protocols differ. pIC50: −log10 of the molar value. Converted amounts (≈) assume the structure as drawn.

Compound	tested on	test	test system	setting	measurement	value
Clc1ccc(-c2nc3ccccc3n2Cc2ccccc2)cc1	Staphylococcus aureus	microbial growth, broth dilution	ATCC43300 MRSA	drug-resistant strain	MIC	256 µg/mL (≈ 803 µM)
COC(=O)c1cc(-c2cccc(NC(=O)Nc3ccc(Cl)c(Cl)c3)c2)on1	Escherichia coli	microbial growth, broth dilution	ATCC25922	–	MIC	> 64 µg/mL
Cc1c2cnccc2c(C)c2c1c1ccccc1n2Cc1ccccc1	MDA-MB-468	cell growth or viability, MTT	–	–	pIC50	4.74
Nc1ncnc2c([C@@H]3N[C@H](CO)[C@@H](O)[C@H]3O)c[nH]c12	Severe acute respiratory syndrome coronavirus	viral replication, inhibitor	Vero 76	3 µM	inhibition	0%
COC(=O)c1cc(-c2cccc(NC(=S)Nc3ccc(C#N)cc3)c2)on1	Escherichia coli	microbial growth, broth dilution	ATCC25922	–	MIC	> 64 µg/mL
Cc1ccc2nc(-c3ccc(Cl)cc3Cl)[nH]c2c1	Staphylococcus aureus	microbial growth, broth dilution	ATCC43300 MRSA	drug-resistant strain	MIC	128 µg/mL (≈ 462 µM)
OC[C@H]1O[C@@H](n2cnc3c(Cl)ncnc32)C[C@@H]1O	Severe acute respiratory syndrome coronavirus	plaque formation, inhibitor	Vero C1008	–	pIC50	< 3.52
C=CCn1c(-c2ccc(OC)c(OC)c2)nc2ccccc21	Staphylococcus aureus	microbial growth, broth dilution	ATCC43300 MRSA	drug-resistant strain	MIC	128 µg/mL (≈ 435 µM)
COc1ncnc2c1ncn2[C@@H]1O[C@H](CO)[C@@H](O)[C@H]1O	Severe acute respiratory syndrome coronavirus	plaque formation, inhibitor	Vero C1008	–	pIC50	< 3.52
COC(=O)c1cc(-c2cccc(NC(=S)Nc3ccccc3Cl)c2)on1	Escherichia coli	microbial growth, broth dilution	ATCC25922	–	MIC	> 64 µg/mL
O=C(NCCc1c[nH]c2ccccc12)C(=O)c1cn(Cc2ccc(Cl)cc2)c2ccccc12	C4-2	cell growth or viability, MTT	–	–	pIC50	< 4.00
C[C@]12CCC(=O)C(O)=C1CC[C@@H]1[C@@H]2CC[C@]2(C)C(=O)CC[C@@H]12	HN-6	cell growth or viability	–	72 h	pIC50	< 4.70
COC(=O)c1cc(-c2cccc(NC(=O)Nc3ccccc3)c2)on1	Escherichia coli	microbial growth, broth dilution	ATCC25922	–	MIC	> 64 µg/mL
OCC1CC(n2cnc3c(Cl)ncnc32)C1CO (stereo not drawn)	Severe acute respiratory syndrome coronavirus	plaque formation, inhibitor	Vero C1008	–	pIC50	< 3.52
COC(=O)c1cc(-c2cccc(NC(=O)NCc3ccccc3)c2)on1	Escherichia coli	microbial growth, broth dilution	ATCC25922	–	MIC	> 64 µg/mL
C=CCn1c(-c2ccc(Cl)cc2)nc2ccc(C)cc21	Staphylococcus aureus	microbial growth, broth dilution	ATCC43300 MRSA	drug-resistant strain	MIC	32 µg/mL (≈ 113 µM)
COC(=O)c1cc(-c2cccc(NC(=S)Nc3ccc(F)cc3)c2)on1	Escherichia coli	microbial growth, broth dilution	ATCC25922	–	MIC	> 64 µg/mL
CSc1ccc(-c2nc3ccccc3[nH]2)cc1	Staphylococcus aureus	microbial growth, broth dilution	ATCC43300 MRSA	drug-resistant strain	MIC	32 µg/mL (≈ 133 µM)
